In article PMC4609241 (Molecular imaging and biology : MIB : the official …, 2015):
Like-named read-outs stand apart in the source and are kept apart here.

Tests used:
Assay type in all cases: in vivo, mouse
Ex vivo blood half-life = settings: tail vein injection, 27 μCi, 100 μl
Summary of the method: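 For blood clearance, the tracer was given by tail vein. Blood was collected at 5, 15, 30, 60 and 120 min, weighed and γ-counted, and expressed as %IA/g (n = 4). A weighted t1/2 was derived.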

[1] = tested on: U87 MG glioblastoma xenografts; test: Biodistribution study in tumor xenograft mice
Summary of the method: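 Tumour xenograft mice were injected with the tracer, with or without Olaparib pre-injection. Mice were euthanized at 90 min p.i. and organ radioactivity was counted, expressed as %ID/g (n = 4, mean ± SD). Tumour-to-non-target tissue ratios, including tumour/brain and tumour/muscle, were calculated.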

U87 MG tumor [2] = settings: for Tumor to brain ratio: ex vivo
[3] = tested on: U87 MG glioblastoma xenografts; test: Small animal PET imaging of U87 MG glioblastoma xenografts
Summary of the method: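 Mice carrying U87 MG xenografts in the right shoulder were given 100–200 μl tracer (80–160 mCi/μmol), e.g. 200 μCi in 100 μl 15 % PEG300/85 % 0.9 % saline. PET/CT gave coronal and axial reconstructions, and tumour uptake and SUV were derived. Blocked mice were pre-injected with a 50-fold excess of Olaparib (3.7 μmol in 100 μl of the same vehicle).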

U87 MG tumor [4] = test: Autoradiography of resected tissues
Summary of the method: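 U87 MG tumour-bearing mice got the 18F-labelled fluorescent PARP1 tracer alone, or the tracer 30 min after Olaparib as a blocking agent. Tumour, brain and muscle were resected, and tumour slices were imaged by autoradiography beside H&E staining. Tissue/muscle ratios were calculated for tumours and brains in the non-blocked and blocked groups.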

[5] = blocked, pre-injection of Olaparib

- Blood half-life, weighted t1/2 (Ex vivo blood half-life): 15.6 min
- Tumor to muscle ratio ([1]; 90 min post injection): 4±0.6
- Metabolic stability in vivo (defluorination) ([1]; U87 MG xenograft-bearing mice, bone uptake): quick metabolic defluorination
- Tumor to brain tissue ratio ([1]; biodistribution): 12±2.1
- Kidneys uptake [1, 5]: 0.4±0.1 %ID/g
- Liver uptake [1, 5]: 2.02± 0.2 %ID/g
- Kidneys uptake ([1]; non-blocked): 0.7±0.1 %ID/g
- Liver uptake ([1]; non-blocked): 3.8±0.4 %ID/g
- Tumor uptake ([1]; positive control group (non-blocked), 90 min p.i.): 0.78±0.1 %ID/g
- Tumor to brain ratio (U87 MG tumor [2]; autoradiography): ninefold
- Tumor to brain ratio (U87 MG tumor [2]; surface fluorescence imaging): sevenfold
- Standardized uptake value (SUV) in U87 MG tumors ([3]; non-blocked): 1.10±0.53
- Uptake in U87 MG tumors ([3]; non-blocked): 0.78±0.1
- Standardized uptake value (SUV) in U87 MG tumors ([3]; pre-injection of an excess of Olaparib (50-fold)): 0.10±0.06
- Brain to muscle ratio (autoradiography) (U87 MG tumor [4]; Olaparib-blocked mice): 1.02±0.22
- Tumor to muscle ratio (autoradiography) (U87 MG tumor [4]; Olaparib-blocked mice): 2.6±1.6
- Brain to muscle ratio (autoradiography) (U87 MG tumor [4]; non-blocked mice): 0.87± 0.48
- Tumor to muscle ratio (autoradiography) (U87 MG tumor [4]; non-blocked mice): 7.5±0.9
Compound: CC1=CC(C)=[N+]2C1=Cc1ccc(CCC(=O)N3CCN(C(=O)c4cc(Cc5n[nH]c(=O)c6ccccc56)ccc4F)CC3)n1[B-]2(F)[18F] (stereo not drawn) [[^18F]PARPi-FL]
- Reduction of uptake in blocked U87 MG tumors ([1]; blocked U87 MG tumors): 84%
- Reduction of tumor uptake in Olaparib-blocked organs (U87 MG tumor [2]; autoradiography): 66±9%
- Reduction of tumor uptake in Olaparib-blocked organs (U87 MG tumor [2]; surface fluorescence imaging): 74±12%
- Organ uptake / excretion seen by PET ([3]; PET imaging): high uptake in the liver and in the intestinal tract
- Lowering of tumor to muscle ratio by blocking (U87 MG tumor [4]; Olaparib blocking): approximately 66%
- Overall reduction of tumor uptake in blocked mice (autoradiography) (U87 MG tumor [4]; Olaparib injected 30 min before tracer): 80±12%
